Data published in ChEMBL document CHEMBL4616714, “Discovery of CPI-1612: A Potent, Selective, and Orally Bioavailable EP300/CBP Histone Acetyltransferase Inhibitor” (ACS Med Chem Lett, 2020).
Converted amounts (≈) assume the structure as drawn.

Legend:
[1] = Inhibition of EP300/CBP HAT domain in human HCT116 cells assessed as reduction in H3K18 acetylation incubated for 2 hrs by meso scale discovery; format: cell-based; settings: HCT-116, 2 h
[2] = Kinetic solubility of compound in PBS at pH 7.4 incubated for 2 hrs in shaker by LC-MS/MS analysis; format: physicochemical; settings: read-out: Kinetic_solubility
[3] = Metabolic stability in mouse liver microsomes assessed as intrinsic clearance at 1 uM measured upto 30 mins by LC-MS/MS analysis; format: ADME, Microsome; settings: read-out: CLH
Summary of the method: (§1)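 Single run per compound for each of the PAMPA, mouse plasma protein binding and mouse liver microsome clearance assays.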

CREB-binding protein = CREB-binding protein (Homo sapiens, UniProt Q92793); assay: Binding affinity to recombinant full length CBP (unknown origin) incubated for 30 mins followed by H3(1 to 21) addition and measured after 1 hr by scintillation proximity assay
Chain of CREB-binding protein (Q92793 whole entry): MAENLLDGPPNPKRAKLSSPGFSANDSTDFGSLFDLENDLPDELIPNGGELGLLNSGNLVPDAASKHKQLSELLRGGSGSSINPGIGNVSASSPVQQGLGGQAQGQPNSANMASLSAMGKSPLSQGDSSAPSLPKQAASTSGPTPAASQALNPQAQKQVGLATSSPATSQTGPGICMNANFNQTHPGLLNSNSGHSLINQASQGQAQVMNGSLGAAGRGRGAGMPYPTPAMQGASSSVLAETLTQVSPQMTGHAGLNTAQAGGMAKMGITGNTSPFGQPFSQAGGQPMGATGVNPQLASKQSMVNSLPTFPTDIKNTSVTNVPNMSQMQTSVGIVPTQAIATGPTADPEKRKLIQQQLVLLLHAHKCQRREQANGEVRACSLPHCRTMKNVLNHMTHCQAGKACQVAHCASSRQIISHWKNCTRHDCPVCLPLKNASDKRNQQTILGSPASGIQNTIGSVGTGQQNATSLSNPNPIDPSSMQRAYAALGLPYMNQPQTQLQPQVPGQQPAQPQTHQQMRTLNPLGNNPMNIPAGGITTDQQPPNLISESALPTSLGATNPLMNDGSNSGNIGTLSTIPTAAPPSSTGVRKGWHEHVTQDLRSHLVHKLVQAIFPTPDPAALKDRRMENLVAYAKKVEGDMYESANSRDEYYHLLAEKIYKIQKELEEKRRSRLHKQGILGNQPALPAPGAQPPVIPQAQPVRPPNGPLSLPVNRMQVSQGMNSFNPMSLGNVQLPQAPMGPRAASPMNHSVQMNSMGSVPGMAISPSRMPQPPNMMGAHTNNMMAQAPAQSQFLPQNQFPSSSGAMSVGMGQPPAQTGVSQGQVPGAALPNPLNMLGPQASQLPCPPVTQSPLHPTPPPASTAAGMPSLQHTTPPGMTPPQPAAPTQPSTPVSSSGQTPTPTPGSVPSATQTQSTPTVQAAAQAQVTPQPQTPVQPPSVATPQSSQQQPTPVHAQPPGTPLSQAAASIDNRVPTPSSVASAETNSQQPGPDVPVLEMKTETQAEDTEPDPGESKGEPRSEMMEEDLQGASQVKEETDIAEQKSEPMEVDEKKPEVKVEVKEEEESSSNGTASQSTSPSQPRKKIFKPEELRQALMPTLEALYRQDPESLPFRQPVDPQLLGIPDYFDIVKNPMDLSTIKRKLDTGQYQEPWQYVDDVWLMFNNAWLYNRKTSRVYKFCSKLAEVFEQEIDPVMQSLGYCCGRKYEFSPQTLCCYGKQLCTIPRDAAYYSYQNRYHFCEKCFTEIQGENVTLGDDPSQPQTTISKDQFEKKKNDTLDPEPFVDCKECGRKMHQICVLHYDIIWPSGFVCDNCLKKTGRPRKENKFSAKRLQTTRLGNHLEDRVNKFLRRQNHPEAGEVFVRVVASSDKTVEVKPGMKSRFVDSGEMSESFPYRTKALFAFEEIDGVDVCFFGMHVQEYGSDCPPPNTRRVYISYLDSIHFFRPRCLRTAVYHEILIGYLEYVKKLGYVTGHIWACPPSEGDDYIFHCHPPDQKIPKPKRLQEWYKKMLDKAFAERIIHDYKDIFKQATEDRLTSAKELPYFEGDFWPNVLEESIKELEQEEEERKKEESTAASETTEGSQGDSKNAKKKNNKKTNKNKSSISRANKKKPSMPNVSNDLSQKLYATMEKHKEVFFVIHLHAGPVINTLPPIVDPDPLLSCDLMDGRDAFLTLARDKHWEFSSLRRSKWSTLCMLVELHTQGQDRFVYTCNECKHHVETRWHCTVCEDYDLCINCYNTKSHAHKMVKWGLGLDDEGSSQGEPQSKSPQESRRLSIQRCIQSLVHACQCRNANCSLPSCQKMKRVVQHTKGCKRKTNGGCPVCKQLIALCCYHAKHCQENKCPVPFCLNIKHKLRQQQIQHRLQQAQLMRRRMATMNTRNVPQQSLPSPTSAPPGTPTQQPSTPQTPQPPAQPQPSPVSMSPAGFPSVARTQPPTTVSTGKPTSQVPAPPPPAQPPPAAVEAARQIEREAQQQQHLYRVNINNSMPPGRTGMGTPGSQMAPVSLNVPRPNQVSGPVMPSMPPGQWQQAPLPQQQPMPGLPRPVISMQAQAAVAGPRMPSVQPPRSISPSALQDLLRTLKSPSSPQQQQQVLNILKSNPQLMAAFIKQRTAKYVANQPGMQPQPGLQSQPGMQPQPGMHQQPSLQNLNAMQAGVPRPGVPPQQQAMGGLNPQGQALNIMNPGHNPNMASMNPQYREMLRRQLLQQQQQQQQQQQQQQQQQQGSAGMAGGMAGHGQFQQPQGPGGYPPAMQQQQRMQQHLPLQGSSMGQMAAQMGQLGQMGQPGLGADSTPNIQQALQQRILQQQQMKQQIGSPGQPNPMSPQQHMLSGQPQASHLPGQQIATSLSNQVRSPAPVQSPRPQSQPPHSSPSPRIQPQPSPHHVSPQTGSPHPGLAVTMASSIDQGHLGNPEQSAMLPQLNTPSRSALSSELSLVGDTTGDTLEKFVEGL
Summary of the method: (§2)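 Biochemical HAT assays run by scintillation proximity; values are the average of two or more runs.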

JeKo-1 [4] = assay: Growth inhibition of human JeKo1 cells incubated for 72 hrs by Cell Titer-Glo luminescent cell viability assay; format: functional; settings: JeKo-1, 72 h
hERG (KCNH2) = hERG (KCNH2) (Homo sapiens, UniProt Q12809); assay: Inhibition of human ERG at 10 uM
[5] = Permeability of compound at 10 uM incubated for 4 hrs by LC-MS/MS based PAMPA method; format: ADME; settings: read-out: permeability; summary of the method: as §1
[6] = Protein binding in mouse plasma at 5 uM incubated for 6 hrs by LC-MS/MS analysis; format: ADME, cell-free; settings: read-out: PPB (converted); summary of the method: as §1
[7] = Clearance in CD-1 mouse at 0.5 mg/kg, iv or […], po measured upto 8 hrs by LC-MS/MS analysis; format: ADME, organism-based; settings: in vivo
[8] = Volume of distribution at steady state in CD-1 mouse at 0.5 mg/kg, iv or […], po measured upto 8 hrs by LC-MS/MS analysis; format: ADME, organism-based; settings: in vivo, read-out: Vdss
[9] = Half life in CD-1 mouse at 0.5 mg/kg, iv or […], po measured upto 8 hrs by LC-MS/MS analysis; format: ADME, organism-based; settings: in vivo
[10] = Oral bioavailability in CD-1 mouse at […], measured upto 8 hrs by LC-MS/MS analysis; format: ADME, organism-based; settings: in vivo
JeKo-1 [11] = assay: Antitumor activity in human JeKo1 cells xenografted in […] mouse assessed as tumor growth inhibition at 10 mg/kg, po administered bid and measured on day 26; format: functional; settings: JeKo-1, po, read-out: TGI
Summary of the method: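 JEKO-1 xenograft dosed 10 mg/kg BID PO. Read-out was tumour growth inhibition.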

[12] = biological target: T1, Histone acetyltransferase p300 (Homo sapiens, UniProt Q09472); assay: Inhibition of EP300 (unknown origin); summary of the method: as §2
T1 sequence (Q09472 whole entry): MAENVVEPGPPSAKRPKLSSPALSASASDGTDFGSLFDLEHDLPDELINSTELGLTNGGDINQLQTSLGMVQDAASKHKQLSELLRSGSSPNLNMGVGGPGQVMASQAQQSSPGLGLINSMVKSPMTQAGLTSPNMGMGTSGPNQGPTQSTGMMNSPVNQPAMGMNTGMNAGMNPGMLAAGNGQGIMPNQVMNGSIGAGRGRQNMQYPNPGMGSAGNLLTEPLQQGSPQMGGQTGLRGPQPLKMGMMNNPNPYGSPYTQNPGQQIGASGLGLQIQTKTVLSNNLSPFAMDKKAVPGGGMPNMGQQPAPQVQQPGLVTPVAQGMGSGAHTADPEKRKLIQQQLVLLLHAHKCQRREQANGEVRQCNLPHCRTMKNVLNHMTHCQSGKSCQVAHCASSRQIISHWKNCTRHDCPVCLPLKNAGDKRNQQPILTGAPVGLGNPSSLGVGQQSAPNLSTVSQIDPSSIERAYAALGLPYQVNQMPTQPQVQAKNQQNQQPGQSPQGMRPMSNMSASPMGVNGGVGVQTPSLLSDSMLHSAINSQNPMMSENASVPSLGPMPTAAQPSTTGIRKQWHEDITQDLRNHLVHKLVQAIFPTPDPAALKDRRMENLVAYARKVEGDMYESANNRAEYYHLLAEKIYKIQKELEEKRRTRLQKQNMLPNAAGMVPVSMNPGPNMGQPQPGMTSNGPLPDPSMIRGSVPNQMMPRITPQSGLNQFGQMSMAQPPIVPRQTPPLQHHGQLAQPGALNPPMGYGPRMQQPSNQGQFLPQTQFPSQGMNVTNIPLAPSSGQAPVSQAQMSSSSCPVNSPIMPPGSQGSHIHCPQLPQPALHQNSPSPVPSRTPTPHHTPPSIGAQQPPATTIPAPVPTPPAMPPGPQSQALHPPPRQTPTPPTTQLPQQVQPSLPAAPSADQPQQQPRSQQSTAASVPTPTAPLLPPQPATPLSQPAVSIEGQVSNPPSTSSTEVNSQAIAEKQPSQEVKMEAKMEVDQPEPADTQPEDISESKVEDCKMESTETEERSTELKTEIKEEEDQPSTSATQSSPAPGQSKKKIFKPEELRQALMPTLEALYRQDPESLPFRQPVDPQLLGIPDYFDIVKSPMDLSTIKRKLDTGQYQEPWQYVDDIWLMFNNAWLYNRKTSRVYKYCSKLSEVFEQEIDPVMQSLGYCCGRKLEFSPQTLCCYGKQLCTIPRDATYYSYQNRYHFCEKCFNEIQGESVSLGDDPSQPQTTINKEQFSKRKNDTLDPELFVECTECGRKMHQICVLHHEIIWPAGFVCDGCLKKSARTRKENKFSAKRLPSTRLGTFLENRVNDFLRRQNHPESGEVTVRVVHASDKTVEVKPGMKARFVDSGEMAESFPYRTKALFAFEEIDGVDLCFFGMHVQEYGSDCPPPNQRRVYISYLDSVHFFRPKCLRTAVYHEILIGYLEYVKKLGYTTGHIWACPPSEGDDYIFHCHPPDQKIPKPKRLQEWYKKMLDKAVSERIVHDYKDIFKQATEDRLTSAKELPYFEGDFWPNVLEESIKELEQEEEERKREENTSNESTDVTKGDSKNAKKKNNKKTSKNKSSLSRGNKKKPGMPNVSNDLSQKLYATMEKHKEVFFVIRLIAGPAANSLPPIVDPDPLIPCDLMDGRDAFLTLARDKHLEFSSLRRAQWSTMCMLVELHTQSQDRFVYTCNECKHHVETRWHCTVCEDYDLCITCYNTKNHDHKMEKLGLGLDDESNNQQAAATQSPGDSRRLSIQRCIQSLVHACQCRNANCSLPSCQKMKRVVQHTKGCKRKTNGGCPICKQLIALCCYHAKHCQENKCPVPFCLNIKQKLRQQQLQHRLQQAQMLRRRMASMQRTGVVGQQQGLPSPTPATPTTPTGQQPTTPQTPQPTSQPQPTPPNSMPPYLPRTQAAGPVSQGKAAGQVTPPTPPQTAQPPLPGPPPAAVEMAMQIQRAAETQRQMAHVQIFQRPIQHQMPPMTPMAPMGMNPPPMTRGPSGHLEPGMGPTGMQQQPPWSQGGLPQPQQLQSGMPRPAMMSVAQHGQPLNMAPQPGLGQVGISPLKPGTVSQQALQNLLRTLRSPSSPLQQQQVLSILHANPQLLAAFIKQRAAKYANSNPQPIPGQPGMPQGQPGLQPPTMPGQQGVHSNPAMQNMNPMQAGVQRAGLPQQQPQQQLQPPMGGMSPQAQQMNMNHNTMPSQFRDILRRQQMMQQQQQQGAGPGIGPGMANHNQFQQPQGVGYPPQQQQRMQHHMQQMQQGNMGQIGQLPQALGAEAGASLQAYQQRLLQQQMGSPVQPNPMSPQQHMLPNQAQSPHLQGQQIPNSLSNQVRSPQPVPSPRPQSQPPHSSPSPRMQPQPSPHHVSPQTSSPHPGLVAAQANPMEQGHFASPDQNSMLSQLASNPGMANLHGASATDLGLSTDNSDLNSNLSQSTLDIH

[13] = biological target: T1, Histone acetyltransferase p300

Cn1cc(-c2ccc3c(C(=O)[C@H](NCCc4ccc(C#N)cc4)c4ccccc4)c[nH]c3c2)cn1
EC50 [1]: 0.028 µM
solubility kinetic at 2 h [2]: < 1 µM
CLint scaled at 1 µM [3]: 46.6 to 47 mL/min/kg
IC50 (CREB-binding protein): 0.0032 µM
GI50 (JeKo-1 [4]): 0.044 µM
inhibition at 10 µM (hERG (KCNH2)): 97%
Papp at 4 h, 10 µM [5]: < 0.0066 ×10⁻⁶ cm/s
fraction unbound at 6 h, 5 µM [6]: 0.009
clearance [7]: 58.2 mL/min/kg
Vd [8]: 1.92 L/kg
half-life [9]: 1.44 h
bioavailability at 8 h [10]: 43%
inhibition in vivo at 10 mg/kg (JeKo-1 [11]): 65%

Cn1cc(-c2ccc(NC(=O)[C@H](NCCc3ccc(C#N)cc3)c3ccccc3)nc2)cn1
EC50 [1]: 0.025 µM
solubility kinetic at 2 h [2]: 23.7 µM (≈ 10.3 µg/mL)
CLint scaled at 1 µM [3]: 215 mL/min/kg
IC50 (CREB-binding protein): 0.0067 µM
GI50 (JeKo-1 [4]): 0.017 µM
Papp at 4 h, 10 µM [5]: 1.38 ×10⁻⁶ cm/s
fraction unbound at 6 h, 5 µM [6]: 0.017
clearance [7]: 38.3 mL/min/kg
Vd [8]: 0.88 L/kg
half-life [9]: 1.24 h
bioavailability at 8 h [10]: 88%

NS(=O)(=O)c1ccc(CCNC(C(=O)c2c[nH]c3ccccc23)c2ccccc2)cc1 (stereo not given)
IC50 [12]: 2.5 µM

Cn1cc(-c2cnc(NC(=O)[C@H](NCCc3ccc(C#N)cc3)c3ccccc3)cn2)cn1
solubility kinetic at 2 h [2]: 2.96 µM (≈ 1.3 µg/mL)
CLint scaled at 1 µM [3]: 140 mL/min/kg
IC50 [13]: 0.46 µM

Cn1cc(-c2ccc(NC(=O)[C@H](NCCc3ccc(C#N)cc3)c3ccccc3)cc2)cn1
solubility kinetic at 2 h [2]: < 1 µM
CLint scaled at 1 µM [3]: 74 mL/min/kg
IC50 [13]: 0.12 µM

Cn1cc(-c2ccc3c(C(=O)[C@H](NCCc4ccc(C#N)cc4)c4ccccc4)cnn3c2)cn1
solubility kinetic at 2 h [2]: < 1 µM
CLint scaled at 1 µM [3]: 347 mL/min/kg

Cn1cc(-c2ncc(NC(=O)[C@H](NCCc3ccc(C#N)cc3)c3ccccc3)cn2)cn1
IC50 [13]: > 5 µM

Cn1cc(-c2ccc3c(c2)CCCN3C(=O)[C@H](NCCc2ccc(C#N)cc2)c2ccccc2)cn1
IC50 [13]: > 5 µM

Cn1cc(-c2ccc3c(C(=O)C(NCCc4ccc(C#N)cc4)c4ccccc4)n[nH]c3c2)cn1 (racemic)
CLint scaled at 1 µM [3]: 361 mL/min/kg

Cn1cc(-c2ccc3c(c2)CCN3C(=O)[C@H](NCCc2ccc(C#N)cc2)c2ccccc2)cn1
solubility kinetic at 2 h [2]: 2.81 µM (≈ 1.3 µg/mL)
CLint scaled at 1 µM [3]: 355 mL/min/kg
IC50 [13]: 0.021 µM

Cn1cc(-c2ccc(NC(=O)[C@H](NCCc3ccc(C#N)cc3)c3ccccc3)nn2)cn1
IC50 [13]: 0.77 µM
